PAFAH1B3 FP inh – PAFAH1B3 enzyme inhibitors, primary screen, biochemical, fluorescence polarization, human; recombinant PAFAH1B3, FP-rhodamine probe; inhibition, % at 3.39 µM; actives 0.28% (n = 340,000);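 active = inhibition above the screen-wide average of all tested compounds plus 3 SD, cut at about 25% in these data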;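 note: 0% = enzyme with DMSO only and 100% = wells lacking PAFAH1B3 protein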
mABHD4 FP – ABHD4 inhibitors, primary screen, biochemical, fluorescence polarization, mouse. inhibition, % at 8.92 µM. purified mABHD4, FP-Rh probe fluorescence polarization. (Lyso)-N-acylphosphatidylethanolamine lipase (Mus musculus), Q8VD66. actives 0.54% (n = 370,000). AID 720543, 2013;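 active = inhibition exceeding the mean over every tested compound plus 3 SD, cut at about 30% in these data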;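 note: 0% = plate median of compound wells and 100% = S159A mutant with DMSO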
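assay system = mABHD4 protein | compound dosing = single nominal dose of 8.92 µM, 0.89% DMSO final | read-out basis = percent inhibition of probe binding, normalized to plate controls | schedule = Enzyme–compound pre-incubation 45 min, then probe 60 min, both 25 °C | detection = fluorescence polarization, excitation 525 nm, emission 598 nm, BODIPY TMR filters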
PAFAH2 inh – PAFAH2 enzyme inhibitors, primary screen, biochemical, fluorescence polarization, human; recombinant PAFAH2, FP-rhodamine activity probe; inhibition, % at 3.39 µM; actives 0.99% (n = 340,000);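 active = inhibition above the mean over all tested compounds plus 3 SD, cut at about 30% in these data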;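 note: inhibitors block probe labeling of enzyme so polarization drops; 0% = enzyme with DMSO and 100% = wells lacking PAFAH2 protein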
pPAFAH inh – pPAFAH enzyme inhibitors, primary screen, biochemical, fluorescence polarization, human. Platelet-activating factor acetylhydrolase (Homo sapiens), Q13093. recombinant pPAFAH, FP-rhodamine probe fluorescence polarization. inhibition, % at 3.39 µM. actives 1.5% (n = 330,000). AID 463082, 2010;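 active = inhibition above the mean inhibition across the screen plus 3 SD, cut at about 25% in these data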;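 note: inhibitors block binding of the rhodamine activity-based probe so polarization drops; 0% = enzyme with DMSO and 100% = wells lacking pPAFAH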
Target sequence (Q13093 whole entry, looked up): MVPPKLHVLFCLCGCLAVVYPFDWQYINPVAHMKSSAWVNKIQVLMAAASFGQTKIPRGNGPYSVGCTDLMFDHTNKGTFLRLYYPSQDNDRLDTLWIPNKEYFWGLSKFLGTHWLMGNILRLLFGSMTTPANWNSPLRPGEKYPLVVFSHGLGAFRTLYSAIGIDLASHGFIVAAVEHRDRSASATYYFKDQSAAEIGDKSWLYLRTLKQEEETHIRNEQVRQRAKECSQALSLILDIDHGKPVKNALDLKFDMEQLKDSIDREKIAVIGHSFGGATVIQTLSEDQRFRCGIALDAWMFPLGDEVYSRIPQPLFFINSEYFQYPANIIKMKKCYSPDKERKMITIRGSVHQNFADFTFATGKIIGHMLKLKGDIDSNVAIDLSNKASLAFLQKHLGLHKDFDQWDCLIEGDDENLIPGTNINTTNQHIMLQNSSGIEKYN
HTRA1 inhibitor – HTRA1 serine protease inhibitors, primary screen, biochemical, fluorescence polarization, HTS; recombinant HTRA1, FP-rhodamine activity-based probe; inhibition, % at 5.96 µM; actives 0.5% (n = 340,000); AID 504803, 2011; in the data active = inhibition above about 36%;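 note: 0% = enzyme with DMSO and 100% = wells lacking enzyme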
PAFAH1B2 inh – PAFAH1B2 enzyme inhibitors, primary screen, biochemical, fluorescence polarization, human; recombinant PAFAH1B2, FP-rhodamine activity probe; inhibition, % at 3.39 µM; actives 1.2% (n = 340,000); AID 492953, 2010;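 active = inhibition above the mean of all tested compounds plus 3 SD, cut at about 24% in these data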;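 note: 0% = enzyme with DMSO and 100% = wells lacking PAFAH1B2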
Target sequence (P68402 whole entry, looked up): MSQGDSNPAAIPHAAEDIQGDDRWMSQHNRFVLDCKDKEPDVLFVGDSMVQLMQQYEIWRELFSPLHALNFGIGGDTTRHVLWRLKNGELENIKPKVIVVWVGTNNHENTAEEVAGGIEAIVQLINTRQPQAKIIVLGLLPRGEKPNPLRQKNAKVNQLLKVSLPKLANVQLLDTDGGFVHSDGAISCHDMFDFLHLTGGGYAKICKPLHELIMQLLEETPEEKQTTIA
HTRA1 conf – HTRA1 protease inhibitors, retest, confirmation, biochemical, fluorescence polarization; shares compounds with HTRA1 inhibitor; recombinant HTRA1, FP-rhodamine activity-based probe; inhibition, % at 5.96 µM; actives 66% (n = 1,600); AID 540248, 2011;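 active = mean inhibition over three repeats above a set limit taken from the earlier primary screen, cut at about 37% in these data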;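 note: 0% = HTRA1 with DMSO and 100% = wells lacking HTRA1; inhibitors block probe binding so polarization drops and inhibition rises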
ABHD4 confirm – ABHD4 inhibitors, retest, confirmation, biochemical, fluorescence polarization, mouse; shares compounds with mABHD4 FP; purified mABHD4, FP-Rh probe fluorescence polarization; inhibition, % at 8.92 µM; actives 55% (n = 1,800);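 active = mean inhibition across replicates above the hit cutoff set in the primary screen, cut at about 30% in these data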;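 note: 0% = wild-type ABHD4 with DMSO and 100% = catalytically dead S159A mutant with DMSO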
Active calls of the source: *; . = no result given; + = active, no number. Sampled rows, rich in hits. Any-hit rate of the full collection: about 2.8%.

SMILES	PAFAH1B3 FP inh	mABHD4 FP	PAFAH2 inh	pPAFAH inh	HTRA1 inhibitor	PAFAH1B2 inh	HTRA1 conf	ABHD4 confirm
COc1ccc(C(=O)NC(=S)N(CCC(C)C)c2c(N)n(Cc3ccccc3)c(=O)[nH]c2=O)cc1	4.0	7.6	-1.9	4.9	-5.0	2.4	.	.
CCCCCN1CCCCC(NC(=O)c2ccccc2C)C1=O (stereo unspecified)	.	5.0	.	.	.	.	.	.
O=S(c1ccccc1O)S(=O)c1ccccc1O (stereo unspecified)	14.0	37.4*	26.8	.	40.0*	8.9	34.4	34.0*
O=C(CSc1nnc(CNc2ccc(Cl)cc2)o1)Nc1nc2c(s1)CCCC2	5.8	25.9	12.1	22.0	38.5*	24.3*	5.3	.
COc1ccc(C)cc1Nc1nc(-c2c[nH]c3ccccc23)cs1	13.8	5.0	-5.8	3.2	42.9*	-6.7	12.4	.
CCN(CC)c1ccc(N=Cc2ccccc2[N+](=O)[O-])cc1	10.1	46.7*	3.7	32.8*	53.4*	-0.2	146.2*	.
C=CCNC(=O)c1onc(CSc2ccccc2)c1C(=O)NCC=C	19.5	-3.7	-0.7	-1.4	-11.0	-0.9	.	.
CCOC(=O)Cc1nc(N2CCN(C=O)CC2)c2c(C)c(C(=O)OCC)sc2n1	.	-2.1	.	.	.	.	.	.
Cc1cc(=O)c2c(o1)C(=O)c1occc1C2=O	47.2*	57.8*	38.1*	.	46.0*	26.1*	14.7	60.5*
Cn1c(=O)c(NC2CCCCC2)c2c3c(cccc31)C(=O)c1ccccc1-2	14.3	8.3	10.1	.	-7.5	4.8	.	.
COc1ccc(CN(CCN2CCOCC2)C(=O)c2ccccc2C)cc1OC	.	3.7	.	.	.	.	.	.
O=C(OCCN1CCCC12CCC(c1ccccc1)CC2)c1ccccc1 (stereo unspecified)	.	1.5	.	.	.	.	.	.
CCOC(=O)N1CCN(C2=C(NS(=O)(=O)c3ccc(C)cc3)C(=O)c3ccccc3C2=O)CC1	20.1	19.8	9.9	11.1	17.4	13.2	.	.
O=C(/C=C/c1ccc(O)c(O)c1)NC(=O)c1ccccc1O	7.4	56.7*	2.6	3.4	65.0*	6.1	62.4*	35.7*
COc1ccc2ccccc2c1C(O)c1nccn1C (stereo unspecified)	39.0*	40.4*	44.5*	7.0	39.0*	32.1*	25.2	87.8*
Cc1cc(NS(=O)(=O)c2ccc(NC(=O)CSc3nc4sc(C)c(C)c4c(=O)n3Cc3ccco3)cc2)nc(C)n1	.	-42.5	.	.	.	.	.	.
CN1CCN(c2ccc(-c3csc(N4CCC(C(N)=O)CC4)n3)cc2)CC1	.	8.6	.	.	.	.	.	.
O=C1c2ccccc2-c2c1cccc2C(=O)N1CCN(C(=O)c2ccco2)CC1	3.8	-1.9	-3.3	4.7	6.6	1.3	.	.
COc1ccc(C(=O)OCCCN(C)C2CN(Cc3cn(Cc4ccccc4F)nn3)S(=O)(=O)C2)cc1OC (stereo unspecified)	.	-1.8	.	.	.	.	.	.
CC(=O)c1cc(-c2ccc(-c3cc(C(=O)O)c4ccccc4n3)cc2)c(=O)n2c1CCC2	.	-2.5	.	.	.	.	.	.
N/C(Cc1ccc(Cl)c(Cl)c1)=N\OC(=O)c1ccc(Br)o1	0.8	-3.4	0.5	7.4	+	2.9	-5.3	.
Nc1cc2cccnc2cc1Cl	36.9*	53.4*	43.9*	.	45.7*	21.2	-0.7	36.2*
Oc1ccccc1N=Cc1c(O)ccc2oc3c(c12)CCCC3	7.5	30.4*	13.5	16.8	43.3*	4.1	68.5*	-5.3
CCCCCCCCN1C(=O)[C@@H](CC(=O)NCCCCc2ccccc2)C[C@@]2(C(=O)OC)C1=C[C@H](COCc1ccccc1)O[C@@H]2C	.	0.3	.	.	.	.	.	.
O=S1(=O)CCOCC(CO)N1Cc1cccc(Br)c1 (stereo unspecified)	.	-3.4	.	.	.	.	.	.
SMILES	PAFAH1B3 FP inh	mABHD4 FP	PAFAH2 inh	pPAFAH inh	HTRA1 inhibitor	PAFAH1B2 inh	HTRA1 conf	ABHD4 confirm
O=[N+]([O-])c1ccc(N/N=C/c2ccc(O)c(O)c2O)c(S(=O)(=O)N2CCOCC2)c1	11.3	36.7*	12.6	.	73.9*	6.6	74.4*	58.1*
Cc1ccc(C)c(N=Cc2cc3c(cc2[N+](=O)[O-])OCO3)c1	9.4	50.3*	14.1	18.1	48.1*	-2.6	4.9	45.2*
N#C/C(N=Nc1ccccc1O)=N\Nc1ccccc1O	49.7*	66.7*	41.2*	20.0	68.4*	36.2*	70.7*	110.4*
Cc1ccc(-c2nnc3n2N=C(c2ccc(-c4ccccc4)cc2)CS3)cc1	.	-0.2	.	.	.	.	.	.
COc1ccc(NC2=CC(=O)CC(c3ccccc3)C2)c(OC)c1 (stereo unspecified)	2.8	18.4	0.9	2.5	-5.7	-1.0	.	.
O=[N+]([O-])c1cc([N+](=O)[O-])c2c(=Nc3ccccc3)n(-c3ccccc3)n(O)c2c1	24.4	55.5*	20.4	22.3	42.2*	17.0	47.9*	48.0*
Oc1ccc(/C=N/N2CCCCC2)c(O)c1O	17.9	31.0*	14.9	21.1	38.3*	4.5	32.8	15.2
COc1ccc(S(=O)(=O)Nc2cccc3c2O[C@H](CN(C)Cc2ccc(Cl)c(Cl)c2)[C@@H](C)CN([C@H](C)CO)C3=O)cc1	0.2	-12.7	-1.8	5.8	-29.6	-1.7	.	.
CCOc1ccc(Nc2ccc(N)c(S(=O)(=O)O)c2)cc1	13.6	107.1*	23.5	.	93.2*	3.0	53.1*	54.6*
CCOc1cccc(CNc2ccc(O)cc2)c1OCc1ccc(Cl)cc1	7.9	40.6*	7.6	32.6*	48.7*	3.0	18.7	35.7*
Cc1cccc(NC2=Nc3ccccc3N3C2=Nc2c(c(C)nn2-c2ccccc2)C3c2ccc(O)c(O)c2)c1 (stereo unspecified)	-15.2	-8.5	-37.3	-1.4	55.3*	-13.2	56.2*	.
Nc1ccc(N(c2ccccc2)c2ccc(N)cc2)cc1	5.9	38.5*	5.9	10.2	64.8*	8.3	53.6*	47.8*
CC1(C)OC(C)(C)/C(=C/Nc2ccc(O)cc2)C1=O	16.8	62.0*	16.5	21.2	63.5*	1.6	20.5	25.2
CC(=O)NC(c1ccc(N(C)C)cc1)c1cc(Cl)c2cccnc2c1O (stereo unspecified)	.	29.7*	.	.	65.0*	.	82.0*	32.7*
COc1ccc(-c2nnc(Nc3nc4c(OC)cccc4s3)o2)cc1	10.4	4.7	10.3	19.2	11.6	9.5	.	.
CC(=O)NC(=S)Nc1ccc(NC(=S)NC(=O)/C=C/c2ccco2)cc1	-9.7	-6.9	-20.6	-3.2	-0.3	-7.0	.	.
Cc1cc(C)cc(C(=O)OCC(=O)Nc2cccc(S(=O)(=O)NC3=NCCCCC3)c2)c1	-4.6	-7.6	12.2	6.6	-8.1	2.0	.	.
O=C(COC(=O)/C=C/c1ccccc1)Nc1cccnc1Cl	3.5	4.8	27.5	-0.7	-4.2	6.3	.	.
